According to ChEMBL document CHEMBL1138242, “Synthesis, crystal structure, and activity of pyrazole-based inhibitors of p38 kinase” (J Med Chem, 2007):
The source made the active and inactive calls. The rule behind the calls is not given here.

Tests used:
Rattus norvegicus [1] = experiment: Inhibition of LPS-induced TNF production in rat pretreated at 20 mg/kg, po after […] by ELISA; type: functional
Rattus norvegicus [2] = experiment: Inhibition of LPS-induced TNF production in rat pretreated at 5 mg/kg, po after […] by ELISA; type: functional
Mus musculus [3] = experiment: Decrease of arthritis incidence in collagen-induced DBA/1 mouse at 15 mg/kg, po bid; type: functional, organism-based; parameters: dose 15 mg/kg
Procedure, shortened: (§1)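 Male DBA/1 mice; arthritis induced by subcutaneous type II chick collagen in Freund's adjuvant on days 1 and 21. Test agent given by oral gavage twice daily in Methocel/Tween, days 21-56. Weekly ip anti-TNF antibody served as comparator. Animals scored for signs of arthritis, with incidence compared with vehicle by logistic regression (p < 0.05); 8-10 mice per group.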

Mus musculus [4] = experiment: Decrease of arthritis incidence in collagen-induced DBA/1 mouse at 30 mg/kg, po bid; type: functional, organism-based; parameters: dose 30 mg/kg; procedure, shortened: as §1
MAP kinase p38 = MAP kinase p38 (Homo sapiens, UniProt O15264+Q15759+Q16539+P53778); experiment: Inhibition of p38 MAPK activity assessed as EGFR phosphorylation; type: protein assay

## CN1CCN(c2[nH]nc(-c3ccc(Cl)cc3)c2-c2ccncc2)CC1
Rattus norvegicus [1]
  inhibition in vivo at 20 mg/kg: 95%
Rattus norvegicus [2]
  inhibition in vivo at 5 mg/kg: 98%
Mus musculus [3]
  Activity: Active
Mus musculus [4]
  Activity: Active

## OC1CCN(c2[nH]nc(-c3ccc(Cl)cc3)c2-c2ccncc2)CC1
Rattus norvegicus [1]
  inhibition in vivo at 20 mg/kg: 91%
Rattus norvegicus [2]
  inhibition in vivo at 5 mg/kg: 52%

## CC1CN(c2[nH]nc(-c3ccc(Cl)cc3)c2-c2ccncc2)CCN1 (stereo not drawn)
MAP kinase p38
  IC50: 16 nM
Rattus norvegicus [1]
  inhibition in vivo at 20 mg/kg: 95%
Rattus norvegicus [2]
  inhibition in vivo at 5 mg/kg: 84%

## Clc1ccc(-c2n[nH]c(N3CCC4CCCCC4C3)c2-c2ccncc2)cc1 (stereo not drawn)
Rattus norvegicus [1]
  inhibition in vivo at 20 mg/kg: 11%

## OC1CCCN(c2[nH]nc(-c3ccc(Cl)cc3)c2-c2ccncc2)C1 (stereo not drawn)
Rattus norvegicus [1]
  inhibition in vivo at 20 mg/kg: 75%

## Clc1ccc(-c2n[nH]c(N3CCCC4CCCCC43)c2-c2ccncc2)cc1 (stereo not drawn)
Rattus norvegicus [1]
  inhibition in vivo at 20 mg/kg: 33%

## CC1CCN(c2[nH]nc(-c3ccc(Cl)cc3)c2-c2ccncc2)CC1
Rattus norvegicus [1]
  inhibition in vivo at 20 mg/kg: 16%

## CC1CC(C)CN(c2[nH]nc(-c3ccc(Cl)cc3)c2-c2ccncc2)C1 (stereo not drawn)
Rattus norvegicus [1]
  inhibition in vivo at 20 mg/kg: 53%

## Clc1ccc(-c2n[nH]c(N3CCc4ccccc4C3)c2-c2ccncc2)cc1
Rattus norvegicus [1]
  inhibition in vivo at 20 mg/kg: 12%

## CC1CN(c2[nH]nc(-c3ccc(Cl)cc3)c2-c2ccncc2)CC(C)N1 (stereo not drawn)
Rattus norvegicus [1]
  inhibition in vivo at 20 mg/kg: 96%
Rattus norvegicus [2]
  inhibition in vivo at 5 mg/kg: 93%

## Clc1ccc(-c2n[nH]c(N3CCN4CCC[C@H]4C3)c2-c2ccncc2)cc1
Rattus norvegicus [1]
  inhibition in vivo at 20 mg/kg: 89%
